Laboratory results published in ChEMBL document CHEMBL4270555, “Synthesis and biological evaluation of magnolol derivatives as melatonergic receptor agonists with potential use in depression” (Eur J Med Chem, 2018).
Calls of active or inactive are those of the source. The rule behind the calls is not given here.

Assays:
Mus musculus [1] = test: Decrease in dopamine level in Kunming mouse hippocampus at 40 mg/kg, po treated for 7 days by HPLC-ECD analysis; type: functional, organism-based
Summary of the method: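 Male Kunming mice received vehicle or 40 mg/kg for 7 days, then were killed by cervical dislocation and the brain regions dissected on ice. Tissue was homogenized in ice-cold 0.2 M perchloric acid with 0.1 mM EDTA and centrifuged at 15,000 rpm, 20 min, 4 °C. Supernatant was analyzed by HPLC-ECD (+0.50 V; phosphate/octanesulfonate mobile phase, pH 3.0). Results in ng/g, mean ± SEM.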

[2] = Drug metabolism in Sprague-Dawley rat plasma assessed as (2S,3R,4S,5S,6R)-2-(5'-allyl-2'-hydroxy-5-(1-hydroxyallyl)biphenyl-2-yloxy)-6-(hydroxymethyl)tetrahydro-2H-pyran-3,4,5-triol formation at 100 mg/kg, po by UPLC-IT-TOF-MS analysis; type: ADME, organism-based; conditions: in vivo
Summary of the method: (§1)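 Rats (n = 6) housed in metabolic cages received 100.0 mg/kg orally; controls received 0.5% CMC-Na. Plasma, urine and faeces were collected and analyzed by LC-IT-TOF-MS on a C18 column at 30 °C. Gradient 5–100% acetonitrile with 0.05% formic acid over 18 min at 0.2 mL/min; positive and negative ion MS/MS.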

[3] = Drug metabolism in Sprague-Dawley rat plasma assessed as (2S,3R,4S,5S,6R)-2-(5,5'-diallyl-2'-methoxybiphenyl-2-yloxy)-6-(hydroxymethyl)tetrahydro-2H-pyran-3,4,5-triol formation at 100 mg/kg, po by UPLC-IT-TOF-MS analysis; type: ADME, organism-based; conditions: in vivo; summary of the method: as §1
[4] = Drug metabolism in Sprague-Dawley rat plasma assessed as (2R,2'R,3S,3'S,4S,4'S,5R,5'R,6S,6'S)-6,6'-(5,5'-diallylbiphenyl-2,2'-diyl)bis(oxy)bis(2-(hydroxymethyl)tetrahydro-2H-pyran-3,4,5-triol) formation at 100 mg/kg, po by UPLC-IT-TOF-MS analysis; type: ADME, organism-based; conditions: in vivo; summary of the method: as §1
Rattus norvegicus [5] = test: Toxicity in Sprague-Dawley rat assessed as ulceration at 2000 mg/kg, po measured over 4 hrs; type: organism-based; conditions: in vivo
Summary of the method: (§2)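 Acute oral toxicity run per OECD 425 in adult SD rats (180–220 g). Six animals per group: vehicle control (0.5% CMC-Na, oral), male rats and female rats each dosed orally at 2000 mg/kg. Animals were watched continuously for the first 4 h for behavior, breathing, cutaneous signs (irritation, ulceration, caustic injury, skin rashes), sensory nervous and gastrointestinal effects. Later checks were hourly for 24 h, then every 6 h for 48 h.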

[6] = target: Melatonin receptor type 1A (Homo sapiens, UniProt P48039); test: Agonist activity at human MT1 receptor expressed in HEK293 cells after 24 hrs by Fluo-8 dye-based calcium assay; type: functional, cell-based
Summary of the method: (§3)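 Fluo-8 calcium flux in HEK293 cells stably expressing human MT1 or MT2, grown in DMEM + 10% FBS at 37 °C, seeded 4×10^4/well and incubated 24 h. Compounds in DMSO/HBSS at several concentrations; fluorescence read at room temperature (ex 485, em 525 nm). Triplicate wells, three independent experiments; EC50 by nonlinear regression.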

[7] = target: T1, Melatonin receptor type 1B (Homo sapiens, UniProt P49286); test: Agonist activity at human MT2 receptor expressed in HEK293 cells after 24 hrs by Fluo-8 dye-based calcium assay; type: functional, cell-based; summary of the method: as §3
T1 sequence (P49286 whole entry): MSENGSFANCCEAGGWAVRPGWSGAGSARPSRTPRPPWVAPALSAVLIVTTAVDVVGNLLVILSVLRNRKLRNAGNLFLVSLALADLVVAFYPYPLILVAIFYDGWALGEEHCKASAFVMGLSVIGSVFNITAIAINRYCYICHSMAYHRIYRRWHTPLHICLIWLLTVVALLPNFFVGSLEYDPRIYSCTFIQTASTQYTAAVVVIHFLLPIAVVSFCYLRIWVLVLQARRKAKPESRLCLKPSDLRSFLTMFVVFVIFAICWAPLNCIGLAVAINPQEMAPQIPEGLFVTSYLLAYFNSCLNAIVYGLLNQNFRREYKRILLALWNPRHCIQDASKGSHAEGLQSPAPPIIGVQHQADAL

Rattus norvegicus [8] = test: Toxicity in Sprague-Dawley rat assessed as change in breathing rate at 2000 mg/kg, po measured continuously for first 4 hrs followed by measured every hour for next 24 hrs and at 6 hrs intervals for following 48 hrs post dose; type: organism-based; conditions: in vivo
Summary of the method: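 Followed OECD 425 in adult SD rats (180–220 g), three groups of six. Vehicle control received 0.5% CMC-Na orally; separate male and female groups received 2000 mg/kg orally. Endpoints observed: behaviour, breathing, cutaneous effects, sensory nervous system responses, gastrointestinal effects and deaths.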

[9] = Drug metabolism in Sprague-Dawley rat plasma assessed as (2S,3S,4S,5R,6S)-6-(5-acryloyl-2'-hydroxy-5'-(1-hydroxyallyl)biphenyl-2-yloxy)-3,4,5-trihydroxytetrahydro-2H-pyran-2-carboxylic acid formation at 100 mg/kg, po by UPLC-IT-TOF-MS analysis; type: ADME, organism-based; conditions: in vivo; summary of the method: as §1
[10] = Drug metabolism in Sprague-Dawley rat feces assessed as (2S,3S,4S,5R,6S)-6-(5,5'-diallyl-2'-methoxybiphenyl-2-yloxy)-3,4,5-trihydroxytetrahydro-2H-pyran-2-carboxylic acid formation at 100 mg/kg, po by UPLC-IT-TOF-MS analysis; type: ADME, organism-based; conditions: in vivo; summary of the method: as §1
Mus musculus [11] = test: Increase in norepinephrine level in Kunming mouse striatum at 40 mg/kg, po treated for 7 days by HPLC-ECD analysis; type: functional, organism-based
Summary of the method: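 Male Kunming mice (18–20 g) given vehicle or 40 mg/kg for 7 days, then killed by cervical dislocation. Frontal cortex, hippocampus, striatum, hypothalamus and thalamus dissected on ice, homogenized in ice-cold 0.2 M perchloric acid with 0.1 mM EDTA, centrifuged 15,000 rpm, 20 min, 4 °C. Supernatant analysed by HPLC-ECD at +0.50 V; phosphate/octanesulfonate mobile phase pH 3.0 with 12% methanol. Levels in ng/g, mean ± SEM.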

[12] = Drug metabolism in Sprague-Dawley rat urine assessed as 1-(5'-allyl-2'-hydroxy-6-((2S,3R,4S,5S,6R)-3,4,5-trihydroxy-6-(hydroxymethyl)tetrahydro-2H-pyran-2-yloxy)biphenyl-3-yl)prop-2-en-1-one formation at 100 mg/kg, po by UPLC-IT-TOF-MS analysis; type: ADME, organism-based; conditions: in vivo
Summary of the method: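 Male/unspecified SD rats (n = 6) housed individually in metabolic cages, dosed orally at 100.0 mg/kg; controls given 0.5% CMC-Na orally. Plasma, urine and faeces collected. LC-IT-TOF-MS on C18 column at 30 °C, formic acid (0.05%) water/acetonitrile gradient 5–100% B over 18 min, 0.2 mL/min; positive and negative ion modes with automatic MS/MS.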

[13] = Drug metabolism in Sprague-Dawley rat feces assessed as 1-(2'-hydroxy-5'-(1-hydroxyallyl)-6-((2S,3R,4S,5S,6R)-3,4,5-trihydroxy-6-(hydroxymethyl)tetrahydro-2H-pyran-2-yloxy)biphenyl-3-yl)prop-2-en-1-one formation at 100 mg/kg, po by UPLC-IT-TOF-MS analysis; type: ADME, organism-based; conditions: in vivo; summary of the method: as §1
Rattus norvegicus [14] = test: Toxicity in Sprague-Dawley rat assessed as skin rashes at 2000 mg/kg, po measured over 4 hrs; type: organism-based; conditions: in vivo; summary of the method: as §2
[15] = Drug metabolism in Sprague-Dawley rat feces assessed as (2S,3S,4S,5R,6S)-3,4,5-trihydroxy-6-(5-(1-hydroxyallyl)-5'-(1-hydroxypropyl)-2'-((2S,3R,4S,5S,6R)-3,4,5-trihydroxy-6-(hydroxymethyl)tetrahydro-2H-pyran-2-yloxy)biphenyl-2-yloxy)tetrahydro-2H-pyran-2-carboxylic acid formation at 100 mg/kg, po by UPLC-IT-TOF-MS analysis; type: ADME, organism-based; conditions: in vivo; summary of the method: as §1

Melatonin receptor type 1A, sequence (P48039 whole entry): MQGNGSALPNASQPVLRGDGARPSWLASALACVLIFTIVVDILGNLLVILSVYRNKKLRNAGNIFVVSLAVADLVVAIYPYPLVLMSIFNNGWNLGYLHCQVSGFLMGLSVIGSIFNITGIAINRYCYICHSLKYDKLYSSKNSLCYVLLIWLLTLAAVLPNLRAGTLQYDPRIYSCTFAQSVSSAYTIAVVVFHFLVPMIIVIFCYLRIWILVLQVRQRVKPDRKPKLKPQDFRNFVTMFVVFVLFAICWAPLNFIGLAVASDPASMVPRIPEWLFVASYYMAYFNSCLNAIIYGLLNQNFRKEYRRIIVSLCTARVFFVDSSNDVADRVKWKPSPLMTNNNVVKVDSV

Structure (SMILES): C=CCc1ccc(O)c(-c2cc(CC=C)ccc2O[C@@H]2O[C@H](CO)[C@@H](O)[C@H](O)[C@H]2O)c1
- Activity (Mus musculus [1]): Active
- Drug metabolism [2]: Metabolite_Notdetected
- Drug metabolism [3]: Metabolite_Detected
- Drug metabolism [4]: Metabolite_Notdetected
- Activity (Rattus norvegicus [5]): Non-Toxic
- EC50 [6]: 397 µM
- EC50 [7]: 383 µM
- Activity (Rattus norvegicus [8]): Non-Toxic
- Drug metabolism [9]: Metabolite_Notdetected
- Drug metabolism [10]: Metabolite_Notdetected
- Activity (Mus musculus [11]): Active
- Drug metabolism [12]: Metabolite_Detected
- Drug metabolism [13]: Metabolite_Notdetected
- Activity (Rattus norvegicus [14]): Non-Toxic
- Drug metabolism [15]: Metabolite_Detected
